SMILES strings stand for the structures. Activity calls are given as the source filed them. No cut-off for these calls is given here.

This note sets out measurements from ChEMBL document CHEMBL1139252, “Inhibition of purple acid phosphatase with alpha-alkoxynaphthylmethylphosphonic acids” (Bioorg Med Chem Lett, 2009).

Assay [1] deals with T1, Fe(3+)-Zn(2+) purple acid phosphatase (Phaseolus vulgaris) (UniProt P80366).
T1 sequence (whole entry): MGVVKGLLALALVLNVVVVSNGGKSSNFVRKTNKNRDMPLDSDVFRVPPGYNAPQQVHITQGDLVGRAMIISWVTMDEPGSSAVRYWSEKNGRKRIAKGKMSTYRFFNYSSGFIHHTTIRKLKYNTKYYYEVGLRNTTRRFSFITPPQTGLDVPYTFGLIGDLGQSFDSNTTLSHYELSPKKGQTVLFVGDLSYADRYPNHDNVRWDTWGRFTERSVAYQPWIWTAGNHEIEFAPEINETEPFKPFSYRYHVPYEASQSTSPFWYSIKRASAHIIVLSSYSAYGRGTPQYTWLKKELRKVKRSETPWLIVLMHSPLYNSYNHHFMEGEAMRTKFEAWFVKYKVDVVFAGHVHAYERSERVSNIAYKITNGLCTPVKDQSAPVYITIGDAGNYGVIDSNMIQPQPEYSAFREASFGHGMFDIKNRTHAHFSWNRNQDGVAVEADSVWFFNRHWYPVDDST
In words: Inhibition of red kidney bean PAP at pH 6.2. Summed up: (§1)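 Each enzyme was run at its own pH optimum: red kidney bean PAP at pH 6.2 and pig PAP at pH 4.9. IC50 values were determined experimentally. Separate inhibition constants were derived for binding to the free enzyme and to the enzyme–substrate complex.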

For assay [2], the species on record is Sus scrofa. In words: Activity of pig PAP at pH 4.9.
The species named for assay [3] is Sus scrofa. In words: Inhibition of pig PAP at pH 4.9. In a few lines: as §1
For a further assay, the species on record is Homo sapiens. In words: Inhibition of human PAP.

Regarding `CCCCCCCCOC(c1cccc2ccccc12)P(=O)(O)O` (racemic), in assay [1], the Kic is 0.05 mM, the Kiuc is 0.129 mM and the logIC50 is -1. For the same molecule, in the assay filed under Sus scrofa [2], the Km is 1500 µM. In the assay listed under Sus scrofa [3], the Kic was 0.023 mM, the Kiuc stood at 0.044 mM and the logIC50 is -1.5.

In assay [1], `CCCCCCOC(c1cccc2ccccc12)P(=O)(O)O` (racemic) returned a Kic of 1.47 mM, a Kiuc of 1.43 mM and a logIC50 of 0. Further, the Km in the assay filed under Sus scrofa [2] worked out at 2650 µM. Also, in the assay filed under Sus scrofa [3], the logIC50 is -0.37.

In assay [1], `O=P(O)(O)C(O)c1cccc2ccccc12` (configuration not stated) displayed a logIC50 of 0.7. Moreover, the outcome in the assay filed under Homo sapiens was inactive.

`O=P(O)(O)Cc1cccc2ccccc12`: the logIC50 in assay [1] is > 0.845.

Consider `CCCCCCCCCCOC(c1cccc2ccccc12)P(=O)(O)O` (racemic), for which, in assay [1], the Kic was 0.004 mM, the Kiuc was 0.03 mM and the logIC50 was -2.1. Also, the Michaelis-Menten constant (Km) in the assay listed under Sus scrofa [2] is 1130 µM. Further, in the assay listed under Sus scrofa [3], the Kic is 0.017 mM, the Kiuc was determined as 0.02 mM and the logIC50 is -1.7.

The term Km denotes the concentration of substrate that gives half-maximal velocity.
